Experimental data collected from several papers.
Protocols differ between the studies behind these lines.
Target: Homeodomain-interacting protein kinase 1 (HIPK1, Homo sapiens, UniProt Q86Z02)

| Structure (SMILES) | test | setting | quantity | result |
| --- | --- | --- | --- | --- |
| O=C(O)c1ccc2c(c1)nc(NCCc1ccccc1)c1ccncc12 | enzyme activity, inhibitor, radiometric | 1 µM | remaining activity | 12% |
| Cc1sc(C(=O)NC2COC2)cc1-n1cc(NC(=O)Nc2c(F)cccc2Cl)cn1 | enzyme activity, inhibitor | 10 µM | remaining activity | 116% |
| CNC(=O)Nc1ccc2c(c1)CC[C@@]21OC(=O)N(CC(=O)N(Cc2ccc(F)cc2)[C@@H](C)C(F)(F)F)C1=O | cell-free assay, competition with immobilised ligand | 1 µM | remaining binding | 85% |
| CCN(CC)CCNC(=O)c1c(C)[nH]c(/C=C2\C(=O)Nc3ccc(F)cc32)c1C | enzyme activity, inhibitor | 10 µM | inhibition | 59% |
| CC/C(=N\NC(=O)NCc1cccc(O)c1)c1ccc(O)c(C)c1O | enzyme activity, inhibitor | 0.1 µM | inhibition | 6.3% |
| CO[C@@H](C)c1c(Nc2ccc([C@@H](N(C)C(=O)C3CCS(=O)(=O)CC3)C(F)(F)F)cc2)cnc2cc(Cl)nn12 | cell-free assay, competition with immobilised ligand | 1 µM | remaining binding | 56% |
| O=C(O)c1ccc2c(c1)nc(Nc1ccc(Cl)cc1)c1ccncc12 | enzyme activity, inhibitor, radiometric | 1 µM | remaining activity | 6% |
| COc1cc2nccc(Oc3ccc(NC(=O)c4c5n(n(-c6ccc(F)cc6)c4=O)CCCC5)cc3)c2cc1OC | enzyme activity, inhibitor | 0.1 µM | inhibition | 12% |
| Cc1ccc(Nc2nccc(N(C)c3ccc4c(C)n(C)nc4c3)n2)cc1S(N)(=O)=O | enzyme activity, inhibitor | 0.3 µM | inhibition | 11% |
| O=C(NCc1ncc(C(F)(F)F)cc1Cl)c1ccc2c(c1)C1(CCS(=O)(=O)CC1)[C@@H](C1CC1)N2S(=O)(=O)c1ccc(F)cc1 | cell-free assay, competition with immobilised ligand | 1 µM | remaining binding | 70% |
| O=C(O)c1ccc2c(c1)nc(NCCc1ccccc1)c1ncncc12 | enzyme activity, inhibitor, radiometric | 1 µM | remaining activity | 18% |
| CC(=O)c1c(NS(C)(=O)=O)c2cc(-c3ccc(Cl)cc3)c(-c3ccc(Cl)cc3Cl)nc2n(C)c1=O | cell-free assay, competition with immobilised ligand | 1 µM | remaining binding | 96% |
| COc1cc(/C=C/C(=O)CC(=O)/C=C/c2ccc(O)c(OC)c2)ccc1O | enzyme activity, inhibitor | 1 µM | activity vs control | 44% |
| COCCOc1nc(-c2ccc(Cl)nc2)nc2c1CN(C(=O)c1ncn3ccccc13)CC2 | cell-free assay, competition with immobilised ligand | 0.1 µM | remaining binding | 90% |
| COc1cccc(Nc2nc3cc(C(=O)O)ccc3c3cnccc23)c1 | enzyme activity, inhibitor, radiometric | 1 µM | remaining activity | 11% |
| FC(F)(F)Oc1cccc(-c2cnc3ccc(-c4ccncc4)nn23)c1 | enzyme activity, inhibitor, radiometric | 1 µM | activity vs control | 29% |
| CN([C@@H]1CCc2c(CC(=O)O)c3cc(S(C)(=O)=O)ccc3n2C1)S(=O)(=O)c1ccc(F)cc1 | cell-free assay, competition with immobilised ligand | 1 µM | remaining binding | 77% |
| Cc1ccc(C(=O)NCc2ccsc2)cc1C#Cc1cn(C(C)C)c2ncnc(N)c12 | enzyme activity, inhibitor | 1 µM | activity vs control | 106% |
| O=C(O)c1ccc2c(c1)nc(Nc1cccc(F)c1)c1ncncc12 | enzyme activity, inhibitor, radiometric | 1 µM | remaining activity | 3% |
| CC1=C(C#N)C(c2ccc3c(c2)c(NC(=O)c2ccccc2C)nn3C)C(C#N)=C(C)N1 | cell-free assay, competition with immobilised ligand | 1 µM | remaining binding | 71% |
| O=C(O)c1ccc2c(c1)nc(Nc1ccccc1)c1ccncc12 | enzyme activity, inhibitor, radiometric | 1 µM | remaining activity | 30% |
| CCCS(=O)(=O)Nc1ccc(F)c(C(=O)c2c[nH]c3ncc(-c4ccc(Cl)cc4)cc23)c1F | enzyme activity, inhibitor | 1 µM | inhibition | < 10% |
| COc1cc2ncnc(Nc3ccc(Oc4ccccc4)c(C)c3C)c2cc1OC | enzyme activity, inhibitor | 1 µM | inhibition | 3% |
| COc1cccc(CCNc2nc3cc(C(=O)O)ccc3c3cncnc23)c1 | enzyme activity, inhibitor, radiometric | 1 µM | remaining activity | 36% |
| Cc1ccc(NC(=O)c2ccc(C)c(C(F)(F)F)c2)cc1C#Cc1nn(C2CCC(O)CC2)c2ncnc(N)c12 (stereo not drawn) | cell-free assay | 10 µM | remaining signal | 107% |
| O=C(O)c1ccc2c(c1)nc(NCc1ccccc1)c1ccncc12 | enzyme activity, inhibitor, radiometric | 1 µM | remaining activity | 76% |
| N#CCCc1ccc2c(c1)-c1[nH]c3ccc([N+](=O)[O-])cc3c1CC(=O)N2 | cell-free assay | 0.5 µM | remaining signal | 97.9% |
| CNC(=O)c1cc(Oc2ccc(NC(=O)Nc3ccc(Cl)c(C(F)(F)F)c3)cc2)ccn1 | enzyme activity, inhibitor | 10 µM | inhibition | 61% |
| C[C@H](c1ccc(F)cc1)N(Cc1cccc(C(=O)O)c1)C(=O)c1cnc2ccccc2c1 | cell-free assay, competition with immobilised ligand | 1 µM | remaining binding | 100% |
| O=C1NC(=O)c2cc(Nc3ccc(F)cc3)c(Nc3ccc(F)cc3)cc21 | cell-free assay | 0.5 µM | remaining signal | 102% |
